Assay [1] has as its target T1, rat PAM (Rattus norvegicus, UniProt P14925).
T1 sequence (P14925 36-715 isoform P14925-2 limits assumed): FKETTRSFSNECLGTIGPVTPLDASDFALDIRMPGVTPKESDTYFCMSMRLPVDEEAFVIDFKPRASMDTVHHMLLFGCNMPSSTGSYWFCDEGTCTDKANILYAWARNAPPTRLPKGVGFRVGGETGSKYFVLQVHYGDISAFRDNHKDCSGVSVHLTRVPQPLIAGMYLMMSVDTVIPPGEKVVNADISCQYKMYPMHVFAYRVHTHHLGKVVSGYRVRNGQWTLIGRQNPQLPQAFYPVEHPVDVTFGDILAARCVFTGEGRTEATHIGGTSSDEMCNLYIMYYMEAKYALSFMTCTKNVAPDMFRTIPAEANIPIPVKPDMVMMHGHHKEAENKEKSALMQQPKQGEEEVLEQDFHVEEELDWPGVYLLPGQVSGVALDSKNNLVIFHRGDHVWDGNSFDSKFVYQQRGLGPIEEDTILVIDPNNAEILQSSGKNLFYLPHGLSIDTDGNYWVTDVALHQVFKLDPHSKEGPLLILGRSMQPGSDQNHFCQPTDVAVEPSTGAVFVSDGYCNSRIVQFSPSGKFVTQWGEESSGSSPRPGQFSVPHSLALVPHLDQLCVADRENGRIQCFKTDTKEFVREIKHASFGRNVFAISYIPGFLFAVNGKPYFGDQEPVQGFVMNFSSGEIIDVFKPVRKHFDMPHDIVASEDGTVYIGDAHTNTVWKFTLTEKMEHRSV
The assay is described as follows: Bifunctional rat PAM inhibition. The format is biochemical.

The target of assay [2] is T1, rat PAM. Kind of assay: Steady-state kinetics of rat bifunctional PAM substrates. The conditions noted are these: for (V/K)app / Km: O2 consumption, 5.0 mM ascorbate, pH 6.0, 37 °C; for Km: read-out: KM,app; for Rel. (V/K)app: relative to hippuric acid = 1.0; for (V/K)app as percent of the corresponding glycine substrate: D-alanine substrate vs. corresponding glycine substrate.

In assay [3] the test system is B. germanica PHM. The assay is described as follows: B. germanica PHM inhibition. The class given is biochemical, Blatella germanica. Conditions: for RatKi,s/InsectKi,s: ratio rat PAM Ki,s to B. germanica PHM Ki,s; for Ki: read-out: Ki,s vs. B. germanica PHM, N-dansyl-Tyr-Val-Gly amidation.
Assay [4] relates to DU 145 cells. The assay is described as follows: Growth of human prostate DU 145 cells. The class given is cell-based. Conditions: for antiproliferative concentration relative to Ki,s for PHM: DU 145 cells vs. in vitro Ki,s. The gist of the method: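 DU 145 cells in EMEM (Earle's salts, 2 mM glutamine, 1.0 mM pyruvate, 0.1 mM amino acids, 10% FBS, penicillin/streptomycin). Grown to 80% confluency, trypsinized, seeded at 50,000 cells/well, adhered 24 h. Medium then replaced with or without test compound; 10 μM 4-HPR as positive control. Counted at 8, 24, 48, 72, 96 h: PBS wash, trypsin/EDTA detachment, Trypan blue, hemacytometer viable/non-viable count.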

Assay [5] relates to PHM. Conditions: cited from earlier work; for Km: read-out: KM,app.
For assay [6], the target named is PAL activity of rat PAM (Rattus norvegicus, UniProt P14925). The assay is described as follows: Inhibition of PAL activity. The format is biochemical. The conditions noted are these: read-out: inhibition of PAL activity. The essentials:
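Recombinant type A rat medullary thyroid carcinoma PAM (1.5–3.0 μg) started reactions at 37.0 °C. Buffer: 100 mM MES/NaOH pH 6.0, 30 mM NaCl, 1% ethanol, 0.001% Triton X-100. Substrate: 2.0 mM (R,S)-α-hydroxyhippuric acid, with 0 or 750 μM test compound. No-enzyme blank included. TFA quench at 20 min. Glyoxylate measured spectrophotometrically against a standard curve.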

Where [7] appears, read: Ki,s, rat PAM, absence of DMSO, competitive inhibition assumed.

These results are taken from article PMC2668526 (Bioorganic & medicinal chemistry, 2008).

Several values for one entry are separate records, joined by “and”; a condition that tells them apart may be missing. Identical values can stand only once. Like-named read-outs stand apart in the source and are kept apart here. Where a SMILES comes first, the peptide text is derived from it. The star is where a group is joined. ClAc = O=C(CCl)*; NHOH = ON* Where only a bound is given, the exact number is not on record here.

For `O=C(O)COC(=O)Nc1ccccc1` [compound 65, O-(Phenylcarbamoyl)glycolic acid], the Ki in assay [1] (setting [7]) worked out at 54 ± 4 µM. With “2-Pyridylmercaptoacetylglycine [compound 47]”, in assay [2], the “(V/K)app” value is reported as “(8.3 ± 0.7) × 10^4 M^−1 s^−1”, the Michaelis-Menten constant (Km) was found to be 36 ± 4 µM and the “Rel. (V/K)app” value is recorded as 13. With `CC(NC(=S)c1ccccc1)C(=O)O` (stereo not drawn) [compound 59, N-(Thiobenzoyl)-(D,L)-alanine], in assay [1] (setting [7]), the Ki stood at 7.2 ± 0.9 µM. In the case of `O=C(O)CSC(=S)CCc1ccccc1` [compound 62, S-(3-Phenylthiopropionyl)thioglycolic acid], in assay [3], the “RatKi,s/InsectKi,s” value worked out at 11. The Ki in assay [3] was 0.87 ± 0.11 µM; in assay [1] (Ki,s, rat PAM, […] DMSO), 30 µM; in assay [1] (setting [7]), 9.4 ± 0.8 µM. Take “2-Propylmercaptoacetylglycine [compound 29]”: in assay [2], the “(V/K)app” value is recorded as “(8.2 ± 0.3) × 10^3 M^−1 s^−1”, the Km is 220 ± 10 µM and the “Rel. (V/K)app” value came to 1.3. With `O=C(O)CCSC(=S)Nc1ccccc1` [compound 56, S-(Phenylthiocarbamoyl)-3-mercaptopropionic acid], the “RatKi,s/InsectKi,s” value in assay [3] is given as 0.47. Besides, the figures for the Ki in assay [3] and in assay [1] (setting [7]) were 5.5 ± 0.8 µM and 2.6 ± 0.7 µM, respectively. On to `C[C@@H](NC(=O)OCc1ccccc1)C(=O)O` [compound 53, CBZ-D-alanine], for which the “(V/K)app as percent of the corresponding glycine substrate” value (“(V/K)app as percent” for short) in assay [2] is 0.05–0.3%.

Regarding `O=C(O)CNC(=O)CCCCCc1ccccc1` [compound 50, 6-Phenylhexanoylglycine], in assay [2], the “increase of (V/K)app over hippurate 1” value was ~ 30 fold and the “ratio of (V/K)app to that of 3-(2-furyl)acryloylglycine 26” value is on record as “about 70”.

In the case of `O=C(O)CSC(=S)c1ccccc1` [compound 64, S-(Thiobenzoyl)thioglycolic acid], the Ki is 92 ± 10 µM in assay [3]; 49 µM in assay [1] (Ki,s, rat PAM, […] DMSO); 39 ± 5 µM in assay [1] (setting [7]). For `O=C(NC(CSC(=O)c1ccccc1)C(=O)O)c1ccccc1` (stereo in doubt) [compound 68, N,S-Dibenzoyl-L-cysteine], affinity in assay [1] (setting [7]) was put at a Ki of 69 ± 7 µM. Regarding `Cc1ccc(C(=S)SCC(=O)O)cc1` [compound 57, S-(4-Methylthiobenzoyl)thioglycolic acid], in assay [3], the “RatKi,s/InsectKi,s” value came out at 0.25 and the Ki stood at 14 ± 1 µM. Moreover, affinity in assay [1] (setting [7]) was put at a Ki of 3.5 ± 0.4 µM. For the same molecule, the “antiproliferative concentration relative to Ki,s for PHM” value in assay [4] is 60–300 fold.

In assay [1] (setting [7]), `O=C(O)CNCc1ccccc1` [compound 79, N-Benzylglycine] gave a Ki of 18000 µM. As for `C[C@@H](NC(=O)c1ccccc1)C(=O)O` [compound 52, Benzoyl-D-alanine], the “(V/K)app as percent” value in assay [2] is 0.05–0.3%. For `CC(C#N)(CCC(=O)O)SC(=S)c1ccccc1` (stereo not drawn) [compound 58, S-(Thiobenzoyl)-4-mercapto-4-cyanopentanoic acid], in assay [1] (setting [7]), affinity was put at a Ki of 5.7 ± 0.4 µM.

`O=C(O)CNC(=S)Nc1ccccc1` [compound 69, N-Phenylthiohydantoic acid] yielded a Ki in assay [1] (Ki,s, rat PAM, […] DMSO) of 110 ± 20 µM. Consider `O=C(O)CNC(=O)CCCCCCCc1ccccc1` [compound 46, 8-Phenyloctanoylglycine], for which the “(V/K)app lower than that of 6-phenylhexanoylglycine 50” value in assay [2] is reported as ~ 2.5 fold. Regarding `N[C@@H](CCC(=O)N[C@@H](CS)C(=O)NCC(=O)O)C(=O)O` [glutathione], the Michaelis-Menten constant (Km) in assay [5] was 130 µM. Turning to `O=C(N[C@H](CO)C(=O)O)c1ccccc1` [compound 76, N-(Benzoyl)-D-serine], in assay [1] (setting [7]), affinity was put at a Ki of 1500 µM.

In assay [1], `O=C(NCP(=O)(O)O)c1cccnc1` [compound 80, (Nicotinamidomethyl)phosphonic acid] gave a Ki greater than 75000 µM. The “inhibition of PHM (O2 consumption)” value in assay [1] (28 mM compound, 200 μM N-octanoylglycine as substrate) was “no inhibition”.

As to 3-Indolylacetylglycine [compound 24], the “(V/K)app” value in assay [2] was “(2.5 ± 0.1) × 10^3 M^−1 s^−1”.

As to methyl ester of N-dansyl-Tyr-Val-Gly, in assay [5] (read-out: Ki,s, ref 20a), the Ki was 54 µM. For `O=C(O)CSC(=S)Cc1ccccc1` [compound 60, S-(2-Phenylthioacetyl)thioglycolic acid], in assay [3], the “RatKi,s/InsectKi,s” value is listed as 2.1. Also, the Ki was 3.6 ± 0.6 µM in assay [3]; 13 µM in assay [1] (Ki,s, rat PAM, […] DMSO); 7.9 ± 2.8 µM in assay [1] (setting [7]). In assay [4], the “antiproliferative concentration relative to Ki,s for PHM” value is ~ 60 fold and 60–300 fold. In addition, in assay [4] (DU 145 cells, Fig. 2), the “concentration showing significant anti-proliferative effects” value is greater than 500 µM. For `O=C(O)CNC(=O)c1ccccc1O` [salicylurate], the Km in assay [5] (ref 23b) is 860 µM.

In assay [1] (setting [7]), `O=C(NO)c1ccccc1O` [compound 71, Salicylhydroxamic acid] returned a Ki of 300 ± 20 µM. In the case of `O=C(O)CSc1ccccc1` [compound 72, S-Phenylmercaptoacetic Acid], in assay [3], the “RatKi,s/InsectKi,s” value was 6.9 and the Ki was 56 ± 6 µM. Further, the affinity in assay [1] (setting [7]) corresponds to a Ki of 380 ± 40 µM. As to `O=C(O)CNC(=O)CNC(=O)CCl` [compound 34, Chloroacetyl-Gly-Gly] (ClAc-Gly-Gly-OH), in assay [2], the “(V/K)app” value is “(2.1± 0.1) × 10^4 M^−1 s^−1” and the Km was 420 ± 30 µM. Take `CC(C)C[C@H](NC(=O)[C@@H]1CCCN1)C(=O)NCC(=O)NO` [compound 74, Pro-Leu-Gly hydroxamic acid] (H-Pro-Leu-Gly-{NHOH}): the Ki in assay [1] (setting [7]) amounted to 1000 µM.

In assay [1] (setting [7]), `O=C(O)CONC(=O)c1ccccc1` [compound 73, O-Benzamidoglycolic acid] yielded a Ki of 1000 µM.

Consider `O=C(O)CSC(=S)Nc1ccccc1` [compound 61, S-(Phenylthiocarbamoyl)thioglycolic acid], for which the “RatKi,s/InsectKi,s” value in assay [3] amounted to 1.6. Moreover, the Ki in assay [3] was found to be 5.4 ± 0.3 µM; in assay [1] (setting [7]), 8.6 ± 1.4 µM. The inhibition at 750 µM in assay [6] is roughly 40%. Consider `NCC(=O)NNC(=O)OCc1ccccc1` [compound 78, (CBZ-hydrazido)glycine], for which affinity in assay [1] (setting [7]) was put at a Ki of 7900 µM. Still for that read-out and setting: the figure for `CCOC(=O)CSC(=S)c1ccc(C)cc1` [compound 70, S-(4-Methylthiobenzoyl)thioglycolic acid ethyl ester] is 110 ± 10 µM. As to `CC(=O)N[C@H](C)C(=O)O` [compound 51, Acetyl-D-alanine], in assay [2], the “(V/K)app as percent” value was 0.05–0.3%.

As to `CC1=C(/C=C/C(C)=C/C=C/C(C)=C/C(=O)Nc2ccc(O)cc2)C(C)(C)CCC1` [4-HPR, N-(4-hydroxyphenyl) retinamide, reference compound], in assay [4] (DU 145 cells, 10 μM, 48 hr), the “effect on cell growth (positive control)” value is “completely eliminates cell growth”. `CC(SC(=S)c1ccccc1)C(=O)O` (racemic) [compound 66, S-(Thiobenzoyl)-(R,S)-thiolactic acid]: in assay [1] (setting [7]), the Ki amounted to 58 ± 9 µM. The same measure, in the same setting: the figure for `CCCCCCCCCCCC(=S)SCC(=O)O` [compound 55, S-(Thiolauroyl)thioglycolic acid] is 0.54 ± 0.05 µM; for `O=C(NCC[C@H](O)C(=O)O)OCc1ccccc1` [compound 75, (S)-N-CBZ-4-amino-2-hydroxybutyric acid] it is 1400 µM.
